Read-outs that look alike come from different tables or passages of the source.
Test system: East Asian patients with advanced nonhematologic malignancies
Assay type: in vivo, human
Outline: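 AEs were graded by NCI CTCAE v4.03 in all patients receiving ≥ 1 oral dose, given once daily or once weekly in 28-day cycles for up to 12 months. Follow-up lasted 30 days after the last dose. Entry required ECOG 0–1, fasting glucose ≤ 130 mg/dL and triglycerides ≤ 300 mg/dL. Summaries were descriptive.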

[1] = QW dose escalation 20 mg (n = 3)
[2] = QW dose escalation 30 mg (n = 3)

SMILES: CC(C)n1nc(-c2ccc3oc(N)nc3c2)c2c(N)ncnc21 [sapanisertib]
- Treatment-related AE hyperglycemia (QW arm): 50%
- Treatment-related AE nausea (QW arm): 100%
- AEs resulting in discontinuation [1]: 0 n (%)
- AEs resulting in dose interruption [1]: 2 (67) n (%)
- AEs resulting in dose reduction [1]: 0 n (%)
- Any AE [1]: 3 (100) n (%)
- Any grade ≥ 3 AE [1]: 3 (100) n (%)
- On-study deaths [1]: 0 n (%)
- SAEs [1]: 2 (67) n (%)
- Treatment-related AE [1]: 3 (100) n (%)
- Treatment-related SAEs [1]: 1 (33) n (%)
- Treatment-related grade ≥ 3 AE [1]: 1 (33) n (%)
- AEs resulting in discontinuation [2]: 1 (33) n (%)
- AEs resulting in dose interruption [2]: 1 (33) n (%)
- AEs resulting in dose reduction [2]: 0 n (%)
- Any AE [2]: 3 (100) n (%)
- Any grade ≥ 3 AE [2]: 1 (33) n (%)
- On-study deaths [2]: 0 n (%)
- SAEs [2]: 1 (33) n (%)
- Treatment-related AE [2]: 3 (100) n (%)
- Treatment-related SAEs [2]: 0 n (%)
- Treatment-related grade ≥ 3 AE [2]: 0 n (%)
- AE by preferred term: Abdominal pain (QW dosing n = 6): 1 (17) n (%)
- AE by preferred term: Alanine aminotransferase increased (QW dosing n = 6): 3 (50) n (%)
- AE by preferred term: Anemia (QW dosing n = 6): 1 (17) n (%)
- AE by preferred term: Aspartate aminotransferase increased (QW dosing n = 6): 3 (50) n (%)
- AE by preferred term: Blood alkaline phosphatase increased (QW dosing n = 6): 4 (67) n (%)
- AE by preferred term: Blood bilirubin increased (QW dosing n = 6): 2 (33) n (%)
- AE by preferred term: Decreased appetite (QW dosing n = 6): 3 (50) n (%)
- AE by preferred term: Diarrhea (QW dosing n = 6): 1 (17) n (%)
- AE by preferred term: Erythema (QW dosing n = 6): 1 (17) n (%)
- AE by preferred term: Fatigue (QW dosing n = 6): 2 (33) n (%)
- AE by preferred term: Gamma-glutamyltransferase increased (QW dosing n = 6): 2 (33) n (%)
- AE by preferred term: Headache (QW dosing n = 6): 1 (17) n (%)
- AE by preferred term: Hiccups (QW dosing n = 6): 2 (33) n (%)
- AE by preferred term: Hyperglycemia (QW dosing n = 6): 4 (67) n (%)
- AE by preferred term: Hypokalemia (QW dosing n = 6): 1 (17) n (%)
- AE by preferred term: Lymphocyte count decreased (QW dosing n = 6): 1 (17) n (%)
- AE by preferred term: Nausea (QW dosing n = 6): 6 (100) n (%)
- AE by preferred term: Platelet count decreased (QW dosing n = 6): 1 (17) n (%)
- AE by preferred term: Pyrexia (QW dosing n = 6): 1 (17) n (%)
- AE by preferred term: Stomatitis (QW dosing n = 6): 2 (33) n (%)
- AE by preferred term: Vomiting (QW dosing n = 6): 3 (50) n (%)
- AE by preferred term: Weight decreased (QW dosing n = 6): 3 (50) n (%)
- Grade ≥ 3 AE: Alanine aminotransferase increased (QW dosing n = 6): 1 (17) n (%)
- Grade ≥ 3 AE: Aspartate aminotransferase increased (QW dosing n = 6): 1 (17) n (%)
- Grade ≥ 3 AE: Cholangitis acute (QW dosing n = 6): 1 (17) n (%)
- Grade ≥ 3 AE: Enteritis (QW dosing n = 6): 1 (17) n (%)
- Grade ≥ 3 AE: Gamma-glutamyltransferase increased (QW dosing n = 6): 2 (33) n (%)
- Grade ≥ 3 AE: Hyperglycemia (QW dosing n = 6): 1 (17) n (%)
- Grade ≥ 3 AE: Lymphocyte count decreased (QW dosing n = 6): 1 (17) n (%)
- Grade ≥ 3 AE: Malignant neoplasm progression (QW dosing n = 6): 1 (17) n (%)
- Patients with ≥ 1 grade 3 or higher AE (QW dosing n = 6): 4 (67) n (%)
- AEs resulting in discontinuation (QW total (n = 6)): 1 (17) n (%)
- AEs resulting in dose interruption (QW total (n = 6)): 3 (50) n (%)
- AEs resulting in dose reduction (QW total (n = 6)): 0 n (%)
- Any AE (QW total (n = 6)): 6 (100) n (%)
- Any grade ≥ 3 AE (QW total (n = 6)): 4 (67) n (%)
- On-study deaths (QW total (n = 6)): 0 n (%)
- SAEs (QW total (n = 6)): 3 (50) n (%)
- Treatment-related AE (QW total (n = 6)): 6 (100) n (%)
- Treatment-related SAEs (QW total (n = 6)): 1 (17) n (%)
- Treatment-related grade ≥ 3 AE (QW total (n = 6)): 1 (17) n (%)
- AE by preferred term: Abdominal pain (Total n = 28): 4 (14) n (%)
- AE by preferred term: Alanine aminotransferase increased (Total n = 28): 7 (25) n (%)
- AE by preferred term: Anemia (Total n = 28): 6 (21) n (%)
- AE by preferred term: Aspartate aminotransferase increased (Total n = 28): 9 (32) n (%)
- AE by preferred term: Blood alkaline phosphatase increased (Total n = 28): 4 (14) n (%)
- AE by preferred term: Blood bilirubin increased (Total n = 28): 2 (7) n (%)
- AE by preferred term: Constipation (Total n = 28): 4 (14) n (%)
- AE by preferred term: Decreased appetite (Total n = 28): 14 (50) n (%)
- AE by preferred term: Diarrhea (Total n = 28): 3 (11) n (%)
- AE by preferred term: Erythema (Total n = 28): 3 (11) n (%)
- AE by preferred term: Erythema multiforme (Total n = 28): 2 (7) n (%)
- AE by preferred term: Fatigue (Total n = 28): 9 (32) n (%)
- AE by preferred term: Gamma-glutamyltransferase increased (Total n = 28): 4 (14) n (%)
- AE by preferred term: Gastrointestinal inflammation (Total n = 28): 2 (7) n (%)
- AE by preferred term: Headache (Total n = 28): 3 (11) n (%)
- AE by preferred term: Hiccups (Total n = 28): 2 (7) n (%)
- AE by preferred term: Hyperglycemia (Total n = 28): 13 (46) n (%)
- AE by preferred term: Hypokalemia (Total n = 28): 4 (14) n (%)
- AE by preferred term: Lymphocyte count decreased (Total n = 28): 5 (18) n (%)
- AE by preferred term: Nausea (Total n = 28): 17 (61) n (%)
- AE by preferred term: Neutrophil count decreased (Total n = 28): 2 (7) n (%)
- AE by preferred term: Platelet count decreased (Total n = 28): 7 (25) n (%)
- AE by preferred term: Pruritus (Total n = 28): 2 (7) n (%)
- AE by preferred term: Pyrexia (Total n = 28): 5 (18) n (%)
- AE by preferred term: Rash erythematous (Total n = 28): 2 (7) n (%)
- AE by preferred term: Rash maculo-papular (Total n = 28): 5 (18) n (%)
- AE by preferred term: Rash pustular (Total n = 28): 2 (7) n (%)
- AE by preferred term: Stomatitis (Total n = 28): 16 (57) n (%)
- AE by preferred term: Urticaria (Total n = 28): 3 (11) n (%)
- AE by preferred term: Vomiting (Total n = 28): 8 (29) n (%)
- AE by preferred term: Weight decreased (Total n = 28): 10 (36) n (%)
- AE by preferred term: White blood cell count decreased (Total n = 28): 4 (14) n (%)
- Grade ≥ 3 AE: Acute myocardial infarction (Total n = 28): 1 (4) n (%)
- Grade ≥ 3 AE: Alanine aminotransferase increased (Total n = 28): 1 (4) n (%)
- Grade ≥ 3 AE: Aspartate aminotransferase increased (Total n = 28): 2 (7) n (%)
- Grade ≥ 3 AE: Blood creatine phosphokinase increased (Total n = 28): 1 (4) n (%)
- Grade ≥ 3 AE: Cholangitis acute (Total n = 28): 1 (4) n (%)
- Grade ≥ 3 AE: Decreased appetite (Total n = 28): 1 (4) n (%)
- Grade ≥ 3 AE: Diarrhea (Total n = 28): 1 (4) n (%)
- Grade ≥ 3 AE: Enteritis (Total n = 28): 1 (4) n (%)
- Grade ≥ 3 AE: Gamma-glutamyltransferase increased (Total n = 28): 3 (11) n (%)
- Grade ≥ 3 AE: Gastrointestinal inflammation (Total n = 28): 1 (4) n (%)
- Grade ≥ 3 AE: Genital herpes (Total n = 28): 1 (4) n (%)
- Grade ≥ 3 AE: Gingivitis (Total n = 28): 1 (4) n (%)
- Grade ≥ 3 AE: Hyperglycemia (Total n = 28): 1 (4) n (%)
- Grade ≥ 3 AE: Jaundice cholestatic (Total n = 28): 1 (4) n (%)
- Grade ≥ 3 AE: Lymphocyte count decreased (Total n = 28): 3 (11) n (%)
- Grade ≥ 3 AE: Malignant neoplasm progression (Total n = 28): 1 (4) n (%)
- Grade ≥ 3 AE: Nausea (Total n = 28): 2 (7) n (%)
- Grade ≥ 3 AE: Neutrophil count decreased (Total n = 28): 1 (4) n (%)
- Grade ≥ 3 AE: Platelet count decreased (Total n = 28): 1 (4) n (%)
- Grade ≥ 3 AE: Post herpetic neuralgia (Total n = 28): 1 (4) n (%)
- Grade ≥ 3 AE: Pruritus (Total n = 28): 1 (4) n (%)
- Grade ≥ 3 AE: Rash maculo-papular (Total n = 28): 2 (7) n (%)
- Grade ≥ 3 AE: Rash pustular (Total n = 28): 1 (4) n (%)
- Grade ≥ 3 AE: Renal impairment (Total n = 28): 1 (4) n (%)
- Grade ≥ 3 AE: Sepsis (Total n = 28): 1 (4) n (%)
- Grade ≥ 3 AE: Stomatitis (Total n = 28): 2 (7) n (%)
- Grade ≥ 3 AE: Urticaria (Total n = 28): 1 (4) n (%)
- Grade ≥ 3 AE: White blood cell count decreased (Total n = 28): 1 (4) n (%)
- Patients with ≥ 1 grade 3 or higher AE (Total n = 28): 18 (64) n (%)
- Patients reporting at least one AE (across all doses): 100%
- Discontinued treatment due to AEs (both arms): Four
- On-study deaths (whole study): no on-study deaths

Reference: PMC8994735 (Targeted Oncology, 2021)
